For series [1], the target named is Cytochrome P450 2D6 (Homo sapiens, UniProt P10635). Nature of the series: Vmax for oxidation to 3,4-OH-MA by cytochrome P450 2D6 (wild type pSP19T7LT); expressed in 10E5 fluorescence units min-1 nmol-1 CYP. In kind it is ADME. The method, boiled down:
(§1)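 E. coli membranes expressing His-tagged wild-type or Phe120Ala CYP2D6 (25 nM CYP) were incubated in 50 mM KPi pH 7.4 with 5 mM MgCl2. Substrate was tested at 10 concentrations, 0–200 µM. After 5 min preincubation at 37 °C, an NADPH-regenerating system was added (0.2 mM NADPH final). Reactions ran 10 min and were stopped with HClO4. Products were separated by C18 HPLC and read by fluorescence (ex 280/em 320 nm). Km and Vmax came from nonlinear regression of peak areas; at least two independent experiments.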

The target in series [2] is T1, Cytochrome P450 2D6 (Homo sapiens, UniProt P10635, F120A). Nature of the series: Vmax for oxidation to 3,4-OH-MA by cytochrome P450 2D6 (Phe120Ala mutant); expressed in 10E5 fluorescence units min-1 nmol-1 CYP. In kind it is ADME. The method, boiled down:
as §1

Series [3] addresses T1, Cytochrome P450 2D6. Nature of the series: Vmax for oxidation to N-OH-MDMA by cytochrome P450 2D6 (Phe120Ala mutant); expressed in 10E5 fluorescence units min-1 nmol-1 CYP. The format is ADME. The method, boiled down:
as §1

Series [4] deals with T1, Cytochrome P450 2D6. Nature of the series: Vmax for oxidation to 3,4-OH-MA by cytochrome P450 2D6 (Phe120Ala mutant); expressed as 10E5 fluorescence units min-1 nmol-1 CYP; expressed in 10E5 fluorescence units min-1 nmol-1 CYP. In kind it is ADME. The method, boiled down:
as §1

Series [5] concerns CCCNC(C)Cc1ccc2c(c1)OCO2. Nature of the series: (§2) Michaelis-Menten constant for oxidation to 3,4-OH-MA by cytochrome P450 2D6 (Phe120Ala mutant). In kind it is ADME, Homo sapiens. The method, boiled down:
as §1

Series [6] relates to CCNC(C)Cc1ccc2c(c1)OCO2. The description is as §2. In kind it is ADME, Homo sapiens. The method, boiled down:
as §1

Series [7] has as its system CN[C@@H](C)Cc1ccc2c(c1)OCO2. The description is as §2. The format is ADME, Homo sapiens. The method, boiled down: as §1
Series [8] relates to CN[C@H](C)Cc1ccc2c(c1)OCO2. Described as §2. In kind it is ADME, Homo sapiens. The method, boiled down:
as §1

The test system of series [9] is CNC(C)Cc1ccc2c(c1)OCO2. Described as §2. The format is ADME, Homo sapiens. The method, boiled down:
as §1

In series [10] the test system is CCCNC(C)Cc1ccc2c(c1)OCO2. Nature of the series: (§3) Michaelis-Menten constant for oxidation to MDA by cytochrome P450 2D6 (Phe120Ala mutant). In kind it is ADME, Homo sapiens. The method, boiled down:
as §1

Series [11] deals with CCNC(C)Cc1ccc2c(c1)OCO2. The description is as §3. In kind it is ADME, Homo sapiens. The method, boiled down: as §1
Series [12] deals with CN[C@@H](C)Cc1ccc2c(c1)OCO2. Described as §3. The format is ADME, Homo sapiens. The method, boiled down:
as §1

In series [13] the test system is CN[C@H](C)Cc1ccc2c(c1)OCO2. The series is described as §3. The format is ADME, Homo sapiens. The method, boiled down:
as §1

Series [14] concerns CNC(C)Cc1ccc2c(c1)OCO2. Described as §3. In kind it is ADME, Homo sapiens. The method, boiled down: as §1
Series [15] concerns CCCNC(C)Cc1ccc2c(c1)OCO2. Nature of the series: (§4) Michaelis-Menten constant for oxidation to N-OH-MDMA by cytochrome P450 2D6 (Phe120Ala mutant). In kind it is ADME, Homo sapiens. The method, boiled down:
as §1

Series [16] has as its system CCNC(C)Cc1ccc2c(c1)OCO2. The description is as §4. In kind it is ADME, Homo sapiens. The method, boiled down:
as §1

In series [17] the test system is CN[C@@H](C)Cc1ccc2c(c1)OCO2. The series is described as §4. The format is ADME, Homo sapiens. The method, boiled down:
as §1

In series [18] the test system is CN[C@H](C)Cc1ccc2c(c1)OCO2. Described as §4. In kind it is ADME, Homo sapiens. The method, boiled down: as §1
The subject of series [19] is CNC(C)Cc1ccc2c(c1)OCO2. Described as §4. The format is ADME, Homo sapiens. The method, boiled down: as §1
Substrate in series [20]: CNC(C)Cc1ccc2c(c1)OCO2
Nature of the series: (§5) Michaelis-Menten constant for oxidation to 3,4-OH-MA by cytochrome P450 2D6 (wild type pSP19T7LT). The format is ADME, Homo sapiens. The method, boiled down:
as §1

Substrate in series [21]: CN[C@H](C)Cc1ccc2c(c1)OCO2
The description is as §5. The format is ADME, Homo sapiens. The method, boiled down:
as §1

Substrate in series [22]: CN[C@@H](C)Cc1ccc2c(c1)OCO2
The description is as §5. The format is ADME, Homo sapiens. The method, boiled down: as §1

Substrate in series [23]: CCCNC(C)Cc1ccc2c(c1)OCO2
Described as §5. In kind it is ADME, Homo sapiens. The method, boiled down:
as §1

For 7 molecules, Vmax, Km and kcat results are on record in ChEMBL document CHEMBL1141093, “Metabolic regio- and stereoselectivity of cytochrome P450 2D6 towards 3,4-methylenedioxy-N-alkylamphetamines: in silico predictions and experimental validation” (J Med Chem, 2005).

T1 sequence (P10635 whole entry F120A): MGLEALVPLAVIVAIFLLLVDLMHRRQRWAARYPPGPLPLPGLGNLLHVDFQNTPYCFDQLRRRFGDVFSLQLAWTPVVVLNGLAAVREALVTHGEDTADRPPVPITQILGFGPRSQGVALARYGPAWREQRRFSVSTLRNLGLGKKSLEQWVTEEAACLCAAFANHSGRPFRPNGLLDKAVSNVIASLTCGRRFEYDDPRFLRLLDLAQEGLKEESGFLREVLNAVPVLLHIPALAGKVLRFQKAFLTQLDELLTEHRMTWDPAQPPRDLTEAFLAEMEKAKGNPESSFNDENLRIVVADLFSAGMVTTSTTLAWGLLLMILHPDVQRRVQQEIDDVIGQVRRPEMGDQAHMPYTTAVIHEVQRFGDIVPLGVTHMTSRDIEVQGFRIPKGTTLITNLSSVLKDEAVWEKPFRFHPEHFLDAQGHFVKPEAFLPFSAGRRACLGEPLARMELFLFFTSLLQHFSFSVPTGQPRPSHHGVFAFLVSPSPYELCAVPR

For `CCNC(C)Cc1ccc2c(c1)OCO2` (stereo not drawn), the Vmax in [1] is listed as 1.2; in [2] it was 2.9; in [3], 1.4.

Take `CN[C@@H](C)Cc1ccc2c(c1)OCO2`: the values for the Vmax in series [4] and in series [3] were 2.4 and 8.4, respectively.

As for `CCCNC(C)Cc1ccc2c(c1)OCO2` (stereo not drawn), the Vmax worked out at 1.3 in [1], 7.5 in series [2] and 3 in series [3].

With `CN[C@H](C)Cc1ccc2c(c1)OCO2`, the Vmax stood at 1.2 in series [1], 2.4 in series [2] and 10.7 in series [3].

`CNC(C)Cc1ccc2c(c1)OCO2` (stereo not drawn) [MIDOMAFETAMINE]: the figures for the Vmax in series [1] and in series [2] were 1.2 and 2.2, respectively.

As to “Cytochrome P450 2D6 (Homo sapiens; F120A)”, the Michaelis-Menten constant (Km) (in general, the concentration of substrate that gives half-maximal velocity) in series [5] amounted to 5.2 µM; in series [6] it was 3.3 µM; in series [7], 4.9 µM; in [8], 13.2 µM; in series [9], 11.8 µM; in series [10] it was 9.1 µM. For the same molecule, the Km in series [11] was found to be 4.5 µM; in series [12], 10.3 µM; in series [13], 26.1 µM; in series [14], 14.5 µM; in series [15], 28 µM; in series [16], 5.7 µM. The Km was 6.9 µM in series [17], 20.6 µM in series [18] and 11.2 µM in [19]. For the same molecule, the kcat – broadly, the maximal rate divided by the concentration of active sites – was determined as 0.122 s⁻¹ in series [10]; 0.07 s⁻¹ in series [11]; 0.0633 s⁻¹ in series [12]; 0.0983 s⁻¹ in [13]; 0.0583 s⁻¹ in series [14].

B1: Cytochrome P450 2D6 (Homo sapiens) (protein)
chain: MGLEALVPLAVIVAIFLLLVDLMHRRQRWAARYPPGPLPLPGLGNLLHVDFQNTPYCFDQLRRRFGDVFSLQLAWTPVVVLNGLAAVREALVTHGEDTADRPPVPITQILGFGPRSQGVFLARYGPAWREQRRFSVSTLRNLGLGKKSLEQWVTEEAACLCAAFANHSGRPFRPNGLLDKAVSNVIASLTCGRRFEYDDPRFLRLLDLAQEGLKEESGFLREVLNAVPVLLHIPALAGKVLRFQKAFLTQLDELLTEHRMTWDPAQPPRDLTEAFLAEMEKAKGNPESSFNDENLRIVVADLFSAGMVTTSTTLAWGLLLMILHPDVQRRVQQEIDDVIGQVRRPEMGDQAHMPYTTAVIHEVQRFGDIVPLGVTHMTSRDIEVQGFRIPKGTTLITNLSSVLKDEAVWEKPFRFHPEHFLDAQGHFVKPEAFLPFSAGRRACLGEPLARMELFLFFTSLLQHFSFSVPTGQPRPSHHGVFAFLVSPSPYELCAVPR
With B1, the Km in series [20] came to 1.9 µM; in series [21], 2.7 µM; in [22], 3.3 µM; in series [23], 1 µM. The catalytic constant (kcat) in [22] came to 0.02 s⁻¹.
